{"source": "ChEMBL document CHEMBL1221308", "about": "“Synthesis and biological evaluation of new jasplakinolide (jaspamide) analogs” (Bioorg Med Chem Lett, 2010)", "test_system": "CA46", "test": "Growth inhibition of human CA46 cells […] after 24 hrs", "format": "functional, cell-based", "outline": "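Human CA46 Burkitt lymphoma cells treated for 24 h; growth read as cell number, IC50 derived from that count.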"}
{"smiles": "COc1ccc([C@H]2CC(=O)O[C@@H](C)C[C@@H](C)/C=C(\\C)CCC(=O)NCC(=O)N(C)[C@H](Cc3c(Br)[nH]c4ccccc34)C(=O)N2)cc1", "values": [{"measurement": "IC50", "setting": "Homo sapiens, CA46, 24 h", "result": 300, "unit": "nM"}]}
{"smiles": "COc1ccc([C@H]2CC(=O)O[C@@H](C)C[C@@H](C)/C=C(\\C)CCC(=O)N[C@@H](C)C(=O)N[C@H](Cc3c(Br)[nH]c4ccccc34)C(=O)N2)cc1", "values": [{"measurement": "IC50", "setting": "Homo sapiens, CA46, 24 h", "result": 3000, "unit": "nM"}]}
{"smiles": "COc1ccc([C@H]2CC(=O)O[C@@H](C)C[C@@H](C)/C=C(\\C)CCC(=O)N[C@@H](C)C(=O)N(C)[C@H](Cc3c[nH]c4ccccc34)C(=O)N2)cc1", "values": [{"measurement": "IC50", "setting": "Homo sapiens, CA46, 24 h", "result": 200, "unit": "nM"}]}
{"smiles": "COc1ccc([C@H]2CC(=O)NC(C)C[C@@H](C)/C=C(\\C)CCC(=O)N[C@@H](C)C(=O)N(C)[C@H](Cc3c(Br)[nH]c4ccccc34)C(=O)N2)cc1", "note": "(single isomer, unassigned; diastereomer 2)", "values": [{"measurement": "IC50", "setting": "ca46", "result": 3000, "unit": "nM"}]}
{"smiles": "COc1ccc([C@H]2CC(=O)O[C@@H](C)C[C@@H](C)/C=C(\\C)C[C@@H](C)C(=O)N[C@@H](C)C(=O)N(C)[C@H](Cc3c(Br)[nH]c4ccccc34)C(=O)N2)cc1", "values": [{"measurement": "IC50", "setting": "Homo sapiens, CA46, 24 h", "result": 20, "unit": "nM"}]}
{"smiles": "C/C1=C\\[C@H](C)C[C@H](C)OC(=O)C[C@H](c2ccccc2)NC(=O)[C@@H](Cc2c(Br)[nH]c3ccccc23)N(C)C(=O)[C@H](C)NC(=O)CC1", "values": [{"measurement": "IC50", "setting": "Homo sapiens, CA46, 24 h", "result": 200, "unit": "nM"}]}
{"smiles": "COc1ccc([C@H]2CC(=O)NC(C)C[C@@H](C)/C=C(\\C)CCC(=O)N[C@@H](C)C(=O)N(C)[C@H](Cc3c(Br)[nH]c4ccccc34)C(=O)N2)cc1", "note": "(stereo in doubt)", "values": [{"measurement": "IC50", "setting": "ca46", "result": 750, "unit": "nM"}]}
